High-throughput results as filed in PubChem BioAssay.
Rin1-Abl PPI inh: inhibitors of human Rin1-Abl protein interaction | TR-FRET Rin1/Abl binding, biochemical | inhibition, % at 7.35 µM | actives 0.4% (n = 360,000) | P00519+Q13671; in the data active = inhibition above about 5%, passing the limit was not always enough
Rev-erbA mod: Rev-erb alpha (human) modulation. Rev-erbα–FITC-DNA binding, fluorescence polarization, 90 min. activity, % at 10 µM. actives 0.79% (n = 370,000). P20393. AID 1259318;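 active = activity above about 14%, limit read from the data; passing the limit was not always enough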
PG9 binder: PG9 antibody binding by small molecule; TR-FRET gp120-PG9 antibody binding; inhibition, % at 6.7 µM; actives 0.43% (n = 360,000); in the data active = inhibition above about 8.5%
Tb MetRS inh: Trypanosoma brucei MetRS inhibition; purified T. brucei MetRS, ATP depletion, Kinase-Glo luminescence; inhibition, % at 11.9 µM; actives 0.4% (n = 360,000);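 active = inhibition above a per-plate cutoff of the control wells' mean inhibition plus 3 SD, cut at about 5.5% in these data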
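Material – parasite MetRS enzyme · Medium – HEPES-MgCl2-KCl buffer plus DTT, spermine, BSA, pyrophosphatase · Reagent – ATP, methionine and E. coli bulk tRNA substrates · Times – 15 min enzyme-compound preincubation, 2 h reaction, 10 min detection, 25 °C · Measured by – luminescence of leftover ATP · Evaluation – percent inhibition relative to median high and low control wells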
PG9 bind confirm: confirmation of small molecules binding HIV-1 gp120 antibody PG9. shares compounds with PG9 binder. TR-FRET PG9 antibody binding, biochemical. inhibition, % at 6.7 µM. actives 90% (n = 1,500); in the data active = inhibition above about 9%
PGV04 counter: counter-screen for PG9 binders: binding control antibody PGV04 | shares compounds with PG9 binder | TR-FRET PGV04 antibody-gp120 binding, biochemical | inhibition, % at 6.7 µM | actives 95% (n = 1,500); in the data active = inhibition above about 9.5%
PG9 bind DR: small molecules binding HIV-1 gp120 antibody PG9; shares compounds with PG9 binder; TR-FRET PG9 antibody-gp120 binding inhibition; IC50, µM; 95 tested, under 10 active; AID 651848; in the data active = IC50 below about 10 µM
PGV04 DR counter: counter-screen for PG9 binders: binding to control antibody PGV04. shares compounds with PG9 binder. TR-FRET binding to control antibody PGV04. IC50, µM. actives 20% (n = 95). AID 651937
PG126 binding DR: binds control antibody PG126 in PG9 counter-screen; shares compounds with PG9 binder; AID 651939; TR-FRET binding to antibody PG126, counterscreen; actives 20% (n = 95); IC50, µM
Rev-erbA confirm: confirmation of modulators of human Rev-erb alpha DNA binding. shares compounds with Rev-erbA mod. actives 61% (n = 3,000). activation, % at 25 µM. Rev-erb alpha FITC-DNA binding, fluorescence polarization, 90 min. AID 1259319;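 active = activation at or above a set limit, or at least 3 SD above the negative control mean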
RORg DNA counter: RORgamma DNA-binding activity, dose-response counter-screen. actives 8% (n = 910). shares compounds with Rev-erbA mod. purified RORgamma protein-FITC-DNA binding, fluorescence polarization. IC50, µM. AID 1259320;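 active = Compounds whose fitted half-maximal concentration for disrupting protein-DNA binding is below 10 micromolar; the record names Rev-erb in its text, so the target is in doubt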
Each line names hits and unclear results; the compound was inactive in the other large screens (follow-up assays come after a bar, where shown). This is a sample that favours compounds with a hit; in the whole collection about 1.8% have one here. Cut-off read from the data, not from the text of the source, unless noted: active = IC50 below about 9 µM; inactive = the rest.

Cc1cc(NC(=O)CSc2nc3c(c(-c4cccnc4)c2C#N)CCC3)no1	Rev-erbA mod 41, PG9 binder 20 | PG9 bind confirm 32 | PGV04 counter 66 | Rev-erbA confirm 39
Cc1cc(C)c(NC(=O)CSc2nc3ncc(Br)cc3[nH]2)c(C)c1	Rev-erbA mod 124, PG9 binder 39 | PG9 bind confirm 41 | PGV04 counter 65 | Rev-erbA confirm 99 | RORg DNA counter inactive
Cc1cc(C)c2nc(SCC(=O)Nc3cc(C)on3)c(C#N)cc2c1	Rev-erbA mod 103, PG9 binder 28 | PG9 bind confirm 52 | PGV04 counter 75 | Rev-erbA confirm 68 | RORg DNA counter inactive
Cc1cccc2cc(C#N)c(SCC(=O)NCc3cccs3)nc12	Rev-erbA mod 87, PG9 binder 42 | PG9 bind confirm 50 | PGV04 counter 75 | Rev-erbA confirm 61 | RORg DNA counter inactive
O=C(COC(=O)c1n[nH]c2ccccc12)NC(=O)NC12CC3CC(CC(C3)C1)C2	Rev-erbA mod 17, PG9 binder 18 | PG9 bind confirm 22 | PGV04 counter 31 | Rev-erbA confirm 31
Cc1cc(Cn2nc(-c3ccccc3)cc2C(=O)NCc2cccc(C(F)(F)F)c2)on1	none
COc1cc2cc(C#N)c(SCC(=O)Nc3cc(C)on3)nc2cc1OC	Rev-erbA mod 113, PG9 binder 46 | PG9 bind confirm 49 | PGV04 counter 69 | Rev-erbA confirm 75 | RORg DNA counter inactive
Cc1cc(C)c(C#N)c(SCC(=O)Nc2cccc(S(=O)(=O)N3CCCC3)c2)n1	Rev-erbA mod 21, PG9 binder 37 | PG9 bind confirm 41 | PGV04 counter 65 | Rev-erbA confirm 11
O=C(NCc1ccccc1)O[C@H]1CC[C@@]23CCCN2C(=O)CCC[C@H]3C1	none (no result: Rin1-Abl PPI inh, PG9 binder, Tb MetRS inh)
Nc1c(-c2ccccc2)cnc2c(-c3ccccc3)cnn12	none
CC1(c2ccc(OC(F)F)cc2)NC(=O)N(CC(=O)NCCC2=CCCCC2)C1=O (configuration not stated)	none
Cc1cccc(NC(=O)C2CCN(S(=O)(=O)c3cccc4nsnc34)CC2)c1	none
CCCc1c2c(cc3c(=O)cc(C(=O)OCC)oc13)CCCC2	none
COc1ccc(OC)c(N(CCN2C(=O)c3ccccc3C2=O)C(=O)CCl)c1	none
CC(=O)Nc1nnc(SCC(=O)c2ccc3c(c2)Cc2ccccc2-3)s1	Rev-erbA mod 55, PG9 binder 10 | PG9 bind confirm 21 | PGV04 counter 49 | Rev-erbA confirm 18
CCOC(=O)c1c(NC(=O)CN(CC)CC)sc2c1CCC2	Rev-erbA mod 33.4 | Rev-erbA confirm inactive
CC(C)C1=CC2C3C(C(C(C)C)=CC(=O)[C@@]3(C)O)C1C(=O)C2(C)O (some centres not stated)	none (no result: Rin1-Abl PPI inh, Tb MetRS inh)
CC(=O)c1ccc(NC(=O)C(C)n2c3ccccc3c3nc(=O)cc(C)n32)cc1 (configuration not stated)	Rev-erbA mod 21, PG9 binder 9.5 | PG9 bind confirm 14 | PGV04 counter 15 | Rev-erbA confirm inactive
CCC(=O)N1CCN(c2nnc(-c3ccccc3)c3ccccc23)CC1	none
O=C(CCCn1c(=S)[nH]c2ccccc2c1=O)N1CCN(c2cccc(Cl)c2)CC1	Rev-erbA mod 26 | Rev-erbA confirm 57
Cc1cccc(NC(=O)C2CCCN(S(=O)(=O)c3cccc4nsnc34)C2)c1 (configuration not stated)	Rev-erbA mod 155, PG9 binder 65 | PG9 bind confirm 64 | PGV04 counter 58 | PG9 bind DR 4.3 | PGV04 DR counter 3.9 | PG126 binding DR 4.3 | Rev-erbA confirm 79 | RORg DNA counter inactive
Nc1ccc2ccccc2c1N=Nc1ccccc1	Rev-erbA mod 23 | Rev-erbA confirm 27
CCOC(=O)N1CCC(NC(=O)c2ccc3c(c2)N(Cc2ccc(C)cc2)CCS3)CC1	Rev-erbA mod 30, PG9 binder 22 | PG9 bind confirm 31 | PGV04 counter 44 | Rev-erbA confirm inactive
COC(=O)CSc1nc(C)c(C(=O)Nc2ccccc2C)c(-c2ccc(Cl)cc2)c1C#N	Rev-erbA mod 26, PG9 binder 9.1 | PG9 bind confirm inactive | PGV04 counter 16 | Rev-erbA confirm inactive
CCOC(=O)[C@@]12CCC3=C1N(CCC3)C(=O)[C@H](CC(=O)N1CCC(c3ccccc3)CC1)C2	none (no result: Rin1-Abl PPI inh, PG9 binder, Tb MetRS inh)
Cc1c(Cl)cccc1NC(=O)CNC(=O)CCS(=O)(=O)c1ccc(F)cc1	none
CCOc1ccc(CC(=O)Nc2sc(Cc3ccccc3)cc2C(N)=O)cc1OCC	Rev-erbA mod 69, PG9 binder 55 | PG9 bind confirm 14 | PGV04 counter 21 | Rev-erbA confirm 43 | RORg DNA counter 2.5
Cc1cccc(C(=O)OCc2cc(=O)oc3c(C)c(C)ccc23)c1O	none (no result: Rev-erbA mod, PG9 binder)
COCc1cc(C)nc(SCC(=O)Nc2cccc(C)c2C)c1C#N	none
CCOc1cc(C(=O)N(CC)CC(=O)Nc2c(F)cccc2F)ccc1OCC(=O)N1CCOCC1	none (no result: Rev-erbA mod, PG9 binder)
C[C@H]1COc2cc(Br)ccc2S(=O)(=O)N1Cc1cn(CCC2OCCO2)nn1	none (no result: Rin1-Abl PPI inh, PG9 binder, Tb MetRS inh)
CCOC(=O)c1ccc2nc(Nc3nc4ccc(F)cc4s3)sc2c1	Rev-erbA mod 35 | Rev-erbA confirm 31 | RORg DNA counter inactive
COc1ccc(-c2nnc(-c3ccc(N(C)C)cc3)o2)cc1	none
COc1cc(C(=O)NCC(=O)N2CCN(S(=O)(=O)c3ccccc3)CC2)cc(OC)c1OC	none
CCCCCNC(=O)C(c1cccc2ccccc12)n1c(=O)c(-c2ccccc2)nc2ccccc21 (configuration not stated)	none (no result: Rin1-Abl PPI inh)
COc1ccc(NC(=O)NNC(=O)COc2ccc3cc(Br)ccc3c2)cc1OC	Rev-erbA mod 77, PG9 binder 18 | PG9 bind confirm 29 | PGV04 counter 39 | Rev-erbA confirm 65 | RORg DNA counter inactive
